# Results published in ChEMBL document CHEMBL1141140, “Antifungal agents. 11. N-substituted derivatives of 1-[(aryl)(4-aryl-1H-pyrrol-3-yl)methyl]-1H-imidazole: synthesis, anti-Candida activity, and QSAR studies” (2005).
# Experiments:
# Candida albicans [1] = test: In vitro minimal inhibitory concentration against Candida albicans with percentage of resistant strains %R = 50 (MIC > 64 ug/mL) at a range of 0.125-2 ug/mL; format: functional
# Candida albicans [2] = test: In vitro concentration causing 50% inhibition of Candida albicans with percentage of resistant strains %R = 50 (MIC > 64 ug/mL) at a range of 0.125-2 ug/mL; format: functional
# Candida albicans [3] = test: In vitro concentration causing 90% inhibition of Candida albicans with percentage of resistant strains %R = 50 (MIC > 64 ug/mL) at a range of 0.125-2 ug/mL; format: functional
# Candida albicans [4] = test: Ratio of the in vitro minimal inhibitory to that of bifonazole against Candida albicans (MIC(compound)/MIC(bifonazole)); format: functional
# Method in brief: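 Broth microdilution per NCCLS M27-A2 against 12 Candida albicans strains (AIDS oropharyngeal, HIV vulvovaginitis isolates, ATCC 24433 and 20891, lab strains 3153 and CA2). Inoculum ~10^4 cells/mL in RPMI 1640, pH 7.0; DMSO stocks 6.4 mg/mL, twofold dilutions 0.016–64 μg/mL; read at 24 h, 28 °C, no visible growth. Mean MIC over strains converted to μmol/mL, divided by bifonazole MIC.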
# Candida albicans [5] = test: In vitro minimal inhibitory concentration against Candida albicans with percentage of resistant strains %R = 100 (MIC > 64 ug/mL) at a range > 64; format: functional
# Candida albicans [6] = test: In vitro concentration causing 50% inhibition of Candida albicans with percentage of resistant strains %R = 100 (MIC > 64 ug/mL) at a range > 64; format: functional
# Candida albicans [7] = test: In vitro concentration causing 90% inhibition of Candida albicans with percentage of resistant strains %R = 100 (MIC > 64 ug/mL) at a range > 64; format: functional
# Candida albicans [8] = test: In vitro minimal inhibitory concentration against Candida albicans with percentage of resistant strains %R = 10 (MIC > 64 ug/mL) at a range of 0.5-8 ug/mL; format: functional
# Candida albicans [9] = test: In vitro concentration causing 50% inhibition of Candida albicans with percentage of resistant strains %R = 10 (MIC > 64 ug/mL) at a range of 0.5-8 ug/mL; format: functional
# Candida albicans [10] = test: Ratio of the in vitro minimal inhibitory concentrations to that of bifonazole against Candida albicans (MIC(compound)/MIC(bifonazole)); format: functional
# Candida albicans [11] = test: In vitro concentration causing 90% inhibition of Candida albicans with percentage of resistant strains %R = 10 (MIC > 64 ug/mL) at a range of 0.5-8 ug/mL; format: functional
# Candida albicans [12] = test: In vitro minimal inhibitory concentration against Candida albicans with percentage of resistant strains %R = 16 (MIC > 64 ug/mL) at a range of 2-32 ug/mL; format: functional
# Candida albicans [13] = test: In vitro concentration causing 50% inhibition of Candida albicans with percentage of resistant strains %R = 16 (MIC > 64 ug/mL) at a range of 2-32 ug/mL; format: functional
# Candida albicans [14] = test: In vitro concentration causing 90% inhibition of Candida albicans with percentage of resistant strains %R = 16 (MIC > 64 ug/mL) at a range of 2-32 ug/mL; format: functional
# Candida albicans [15] = test: In vitro minimal inhibitory concentration against Candida albicans with percentage of resistant strains %R = 50 (MIC > 64 ug/mL) at a range of 0.5-16 ug/mL; format: functional
# Candida albicans [16] = test: In vitro concentration causing 50% inhibition of Candida albicans with percentage of resistant strains %R = 50 (MIC > 64 ug/mL) at a range of 0.5-16 ug/mL; format: functional
# Candida albicans [17] = test: In vitro concentration causing 90% inhibition of Candida albicans with percentage of resistant strains %R = 50 (MIC > 64 ug/mL) at a range of 0.5-16 ug/mL; format: functional
# Candida albicans [18] = test: In vitro minimal inhibitory concentration against Candida albicans with percentage of resistant strains %R = 50 (MIC > 64 ug/mL) at a range of 0.5-2 ug/mL; format: functional
# Candida albicans [19] = test: In vitro concentration causing 50% inhibition of Candida albicans with percentage of resistant strains %R = 50 (MIC > 64 ug/mL) at a range of 0.5-2 ug/mL; format: functional
# Candida albicans [20] = test: In vitro concentration causing 90% inhibition of Candida albicans with percentage of resistant strains %R = 50 (MIC > 64 ug/mL) at a range of 0.5-2 ug/mL; format: functional
# Candida albicans [21] = test: In vitro minimal inhibitory concentration against Candida albicans with percentage of resistant strains %R = 33.33 (MIC > 64 ug/mL) at a range of 0.25-2 ug/mL; format: functional
# Candida albicans [22] = test: In vitro concentration causing 50% inhibition of Candida albicans with percentage of resistant strains %R = 33.33 (MIC > 64 ug/mL) at a range of 0.25-2 ug/mL; format: functional
# Candida albicans [23] = test: In vitro concentration causing 90% inhibition of Candida albicans with percentage of resistant strains %R = 33.33 (MIC > 64 ug/mL) at a range of 0.25-2 ug/mL; format: functional
# Candida albicans [24] = test: In vitro minimal inhibitory concentration against Candida albicans with percentage of resistant strains %R = 66 (MIC > 64 ug/mL) at a range of 0.25-2 ug/mL; format: functional
# Candida albicans [25] = test: In vitro concentration causing 50% inhibition of Candida albicans with percentage of resistant strains %R = 66 (MIC > 64 ug/mL) at a range of 0.25-2 ug/mL; format: functional
# Candida albicans [26] = test: In vitro concentration causing 90% inhibition of Candida albicans with percentage of resistant strains %R = 66 (MIC > 64 ug/mL) at a range of 0.25-2 ug/mL; format: functional
# Candida albicans [27] = test: In vitro concentration causing 50% inhibition of Candida albicans with percentage of resistant strains %R = 33.33 (MIC > 64 ug/mL) at a range of 0.062-2 ug/mL; format: functional
# Candida albicans [28] = test: In vitro concentration causing 90% inhibition of Candida albicans with percentage of resistant strains %R = 33.33 (MIC > 64 ug/mL) at a range of 0.062-2 ug/mL; format: functional
# Candida albicans [29] = test: microbe, parasite or virus in culture
smiles,measurement,setting,value
Cn1cc(-c2ccc(Cl)cc2)c(C(c2ccc(Cl)cc2Cl)n2ccnc2)c1 (stereo not given),MIC,Candida albicans [1],1.31 µg/mL
same,MIC50,Candida albicans [2],1 µg/mL
same,MIC90,Candida albicans [3],2 µg/mL
same,Ratio,Candida albicans [4],0.28
CCCn1cc(-c2ccc(Cl)cc2Cl)c(C(c2ccc(Cl)cc2Cl)n2ccnc2)c1 (stereo not given),MIC,Candida albicans [5],> 64 µg/mL
same,MIC50,Candida albicans [6],> 64 µg/mL
same,MIC90,Candida albicans [7],> 64 µg/mL
c1ccc(-c2ccc(C(c3ccccc3)n3ccnc3)cc2)cc1 (stereo not given) [BIFONAZOLE],MIC,Candida albicans [8],3.5 µg/mL
same,MIC50,Candida albicans [9],2 µg/mL
same,Ratio,Candida albicans [10],1
same,MIC90,Candida albicans [11],8 µg/mL
Cn1cc(-c2ccc(Cl)cc2Cl)c(C(c2ccc(Cl)cc2Cl)n2ccnc2)c1 (stereo not given),MIC,Candida albicans [12],14.6 µg/mL
same,MIC50,Candida albicans [13],8 µg/mL
same,MIC90,Candida albicans [14],32 µg/mL
same,Ratio,Candida albicans [4],2.9
Cn1cc(-c2cccc3ccccc23)c(C(c2ccc(Cl)cc2Cl)n2ccnc2)c1 (stereo not given),MIC,Candida albicans [15],4.58 µg/mL
same,MIC50,Candida albicans [16],4 µg/mL
same,MIC90,Candida albicans [17],16 µg/mL
same,Ratio,Candida albicans [4],0.94
Clc1ccc(C(c2c[nH]cc2-c2cccc3ccccc23)n2ccnc2)c(Cl)c1 (stereo not given),MIC,Candida albicans [18],1 µg/mL
same,MIC50,Candida albicans [19],0.5 µg/mL
same,MIC90,Candida albicans [20],2 µg/mL
same,Ratio,Candida albicans [4],0.21
Cc1ccc(C(c2cn(C)cc2-c2ccc(Cl)c(Cl)c2)n2ccnc2)cc1 (stereo not given),MIC,Candida albicans [21],0.87 µg/mL
same,MIC50,Candida albicans [22],0.5 µg/mL
same,MIC90,Candida albicans [23],2 µg/mL
same,Ratio,Candida albicans [4],0.19
CCCn1cc(-c2ccc(Cl)cc2)c(C(c2ccc(Cl)cc2Cl)n2ccnc2)c1 (stereo not given),MIC,Candida albicans [24],8.56 µg/mL
same,MIC50,Candida albicans [25],1 µg/mL
same,MIC90,Candida albicans [26],32 µg/mL
same,Ratio,Candida albicans [4],1.7
Clc1ccc(COC(Cn2ccnc2)c2ccc(Cl)cc2Cl)c(Cl)c1 (stereo not given) [MICONAZOLE],MIC50,Candida albicans [27],0.062 µg/mL
same,MIC90,Candida albicans [28],1 µg/mL
same,Ratio,Candida albicans [4],0.14
same,MIC,Candida albicans [29],0.65 µg/mL
